Shown are actives, neighbours in structure and some others; about 6.8% of the full set was active somewhere.
HCV core dimer = HCV core protein dimerization inhibition; TR-FRET GST/Flag-core106 dimerization, 1536-well; inhibition, % at 5 µM; actives 0.33% (n = 300,000);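 active = inhibition above the mean of all tested compounds plus 3 SD, set per screening campaign, cut at about 45% in these data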
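Material: GST/Flag-tagged HCV core106 proteins. Incubation: 4 h, 22.5 °C incubation. Read-out basis: inhibition (%) from 671 over 617 nm ratio. Measured by: TR-FRET, excitation 340 nm, emission 617 and 671 nm.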
PHOSPHO1 block = blocks human PHOSPHO1 phosphatase activity. Q8TCT1. recombinant PHOSPHO1, absorbance phosphatase assay. inhibition, % at 13.3 µM. actives 1.1% (n = 290,000). AID 1565; in the data active = inhibition above about 60%
Target sequence (Q8TCT1 whole entry, looked up): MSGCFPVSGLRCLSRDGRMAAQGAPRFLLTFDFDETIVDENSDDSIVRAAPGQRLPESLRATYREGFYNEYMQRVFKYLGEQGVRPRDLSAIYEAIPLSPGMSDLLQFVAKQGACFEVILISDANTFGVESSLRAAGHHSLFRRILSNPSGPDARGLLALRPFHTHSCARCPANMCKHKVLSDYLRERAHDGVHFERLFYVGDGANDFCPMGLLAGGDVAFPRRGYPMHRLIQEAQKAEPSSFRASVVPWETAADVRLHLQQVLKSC
HSF1 inh = HSF1 inhibition; NIH3T3-HGL HSE-luciferase, MG132-induced, luminescence 8 h; hits give low values; activity change, negative = inhibition, % at 7.5 µM (by protocol); actives 0.77% (n = 300,000);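 active = more than half of replicate wells show activity change below -50%, luminescence cut by over half; inconclusive = some wells, but at most half, below -50%; inactive = no replicate well below -50%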;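 note: luciferase reports HSF-1 transcriptional activity via heat shock element; 0% = median of DMSO wells and -100% = zero luminescence signal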
HSF-1 act = increases HSF-1 driven luciferase reporter signal; NIH3T3-HGL HSF-1 luciferase reporter, MG132, 8 h; 100% = twice DMSO control signal; activation, % at 9 µM; actives 1.7% (n = 300,000); AID 504408;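 active = mean replicate activation of at least 50% with a set share of replicates each reaching 50%; inconclusive = only one of those two conditions met; inactive = mean below 50% and too few replicates reaching it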;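 note: 0% = median of the neutral control wells and 100% = twice that signal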
AI-2 QS modul = modulators of Vibrio harveyi AI-2 quorum sensing system | Vibrio harveyi JMH597 AI-2 luminescence/OD600 ratio, 9 h; hits give low values; strain lacks LuxN and CqsS sensors; 0 = neutral-control median | activity change, % at 7.5 µM | actives 0.4% (n = 300,000) | AID 2094; in the data active = activity change below about -75%, passing the limit was not always enough; inconclusive = no clear call, values can overlap the other calls;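 note: luminescence divided by OD600 gain over 9 h not by final OD600 alone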
ALR H2O2 inh = human ALR oxidase inhibition via reduced H2O2; purified ALR, DTT oxidation, H2O2 HRP-luminol luminescence; P55789; inhibition, % (no concentration beside the values); actives 3.8% (n = 290,000);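 active = mean replicate inhibition above about 79%, with every replicate also reaching it, limit read from the data; inconclusive = only one of the two criteria met; inactive = mean below limit and not every replicate reaching it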
Target sequence (P55789 whole entry, looked up): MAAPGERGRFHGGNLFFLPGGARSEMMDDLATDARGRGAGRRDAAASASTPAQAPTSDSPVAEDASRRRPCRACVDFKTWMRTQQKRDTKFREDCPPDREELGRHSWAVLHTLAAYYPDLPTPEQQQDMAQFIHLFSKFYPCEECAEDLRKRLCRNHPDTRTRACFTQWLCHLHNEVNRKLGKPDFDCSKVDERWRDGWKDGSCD
* = called active by the depositor; ? = inconclusive; · = no result shown.

SMILES	HCV core dimer	PHOSPHO1 block	HSF1 inh	HSF-1 act	AI-2 QS modul	ALR H2O2 inh
CC(=O)Nc1ccc(NC2CCCCC2NS(=O)(=O)c2ccccc2)cc1 (stereo unspecified)	-7.4	33.2	-1.2	10.7	19.7	98.9*
Cc1ccc(NC(=O)N2CCCC2C(=O)Nc2c(C)cc(C)cc2C)cc1 (stereo unspecified)	1.9	27.9	20.3	56.9*	6.1	-0.4
CN(C)C(CNC(=S)Nc1ccccc1Cl)c1cccnc1 (stereo unspecified)	5.4	-18.8	-0.8	12.8	7.1	-2.2
Cc1ccc(S(=O)(=O)c2nc(-c3cccs3)oc2SCC(N)=O)cc1	34.5	60.3*	0.1	-2.2	-0.1	1.2
O=C(NCCS(=O)(=O)N1CCN(c2ccccc2F)CC1)c1ccc2c(c1)OCO2	-3.0	·	-0.2	1.1	18.7	0.3
COc1ccc(C(=O)NNC2CC(=O)N(Cc3ccccc3)C2=O)cc1OC (stereo unspecified)	-4.3	9.1	-2.1	-24.9	9.6	·
CC(Sc1nc2ccccc2o1)C(=O)O (stereo unspecified)	-1.1	76.1*	-0.6	-4.9	16.6	-58.8
O=S(=O)(Nc1ccc2c(c1)OCCO2)c1cccs1	0.5	-7.3	-63.2*	-65.1	27.9	-5.2
Cc1cc(C)cc(NC(=O)c2ccc([N+](=O)[O-])o2)c1	·	27.1	40.5	?	-110.1*	·
CC(C)CNC(=S)NNC(=O)CC(C)O (stereo unspecified)	1.3	61.0*	-8.0	-12.4	5.7	8.6
CCOC(=O)c1c(=O)n(O)c2ccc(C)cc2[n+]1[O-]	-9.1	67.7*	-1.7	-2.6	7.2	-17.3
COc1ccc2oc(=O)c(N3C(=O)c4ccccc4C3=O)cc2c1	1.3	43.2	-66.3*	-72.3	3.4	5.8
Cc1noc(C(=O)Nc2ccc(F)cc2F)c1Cl	·	32.7	-8.0	6.8	2.6	-12.8
COCCNC(=O)/C(C#N)=C/c1cc(C(C)C)c(OC)cc1C	0.4	60.9*	6.8	10.8	39.7	-6.1
FC(F)(F)c1cnc(NNC(=S)Nc2ccccc2Cl)c(Cl)c1	-5.1	0.8	4.3	8.5	5.8	96.7*
CCOC(=O)C(=NC(C)(C)C)NNc1cc(Cl)ccc1Cl	-8.5	-2.4	-4.2	-0.1	6.0	98.6*
COc1cccc(N2C(=O)C3CCCN3C2c2ccc(N(C)C)cc2)c1 (stereo unspecified)	1.4	-4.5	-3.8	-9.4	-7.4	95.5*
CCc1cc(C(=O)NNC(=S)NCc2ccccc2)cs1	0.2	91.4*	11.3	4.0	24.1	0.6
COc1cc(/C=N/NC(=O)c2ccc(NC(=O)C3CCCCC3)cc2)ccc1O	·	32.7	-5.8	-5.4	64.4	51.1
CCOC(=O)c1c(N)ssc1=S	-2.7	14.3	2.8	3.8	19.4	67.7
Cc1oc(-c2ccccc2F)nc1CS(=O)(=O)CC(=O)NC(C)CCc1ccccc1 (stereo unspecified)	-8.1	11.9	5.6	19.3	18.3	-7.8
COc1ccc(CCn2nc(C)c([N+](=O)[O-])c2C)cc1	-5.6	-14.7	36.0	?	21.0	-0.9
CCN(CC)c1ccc(-n2c(C)cc(C=O)c2C)cc1	1.3	16.0	2.4	1.6	19.3	98.4*
Nn1c(CSc2nc3ccccc3o2)nnc1CSc1nc2ccccc2o1	6.4	25.6	·	·	·	3.8
O=S(=O)(c1ccc2nc(-c3ccco3)c(-c3ccco3)nc2c1)N1CCOCC1	58.6*	64.7*	-0.2	5.5	18.1	-17.2
SMILES	HCV core dimer	PHOSPHO1 block	HSF1 inh	HSF-1 act	AI-2 QS modul	ALR H2O2 inh
O=C1N2c3ccccc3CCc3cccc(c32)C1(O)C(F)(F)F (stereo unspecified)	-1.1	0.1	-13.6	-7.7	12.3	10.7
CCCNC(=O)c1ccc(COc2ccc(CCC)cc2OC)o1	-3.5	6.5	-56.2*	-66.4	33.4	·
COC(=O)CSc1[nH]c2ccccc2c1[N+](=O)[O-]	-2.2	-2.8	8.3	-3.0	26.8	99.7*
CCNC(=S)N(CCc1c(C)[nH]c2ccc(Cl)cc12)Cc1cccnc1	9.8	·	7.2	13.1	12.7	55.2
O=C(O)/C(=C\c1cccc(F)c1)c1ccc(S(=O)(=O)N2CCCCC2)s1	15.0	-5.8	-2.0	12.3	22.4	4.7
CCOC(=O)c1c(CN2CCCCC2)n(C)c2cc(Br)c(OC)cc12	1.1	63.9*	3.9	12.9	9.4	-5.3
CSc1ncc(C(=O)Nc2cccc(C)c2C)c(C)n1	·	0.8	-2.7	4.8	11.7	-12.0
CC1CCC(NC(=O)C2CC(=O)N(c3ccc(Cl)cc3)C2)CC1 (stereo unspecified)	-18.7	30.1	-3.7	-9.0	19.4	-13.5
CC(C)OP(=O)(OC(C)C)C(O)c1ccc(N(C)C)cc1 (stereo unspecified)	-3.0	15.0	-3.0	-0.2	-6.4	97.3*
CCOc1cc(-c2cc(-c3ccc(C)cc3)nc(N)c2C#N)ccc1O	-4.1	-15.3	-7.0	3.4	4.6	44.2
C=CCNC(=O)/C(C#N)=C/c1c(C)nn(-c2ccccc2)c1Cl	2.2	9.8	3.8	11.6	4.4	96.2*
Cc1c(C(=O)NCCCN2CCOCC2)oc2c1C1(CCC2)SCCS1	3.3	-7.4	-2.7	-9.6	11.1	51.2
CCCC[C@@H]1C[C@H]1[C@@H](NC(=O)c1cccs1)c1ccc(Cl)cc1	1.8	40.2	7.2	-5.0	7.1	-3.2
Cc1ccc(-c2cc(C(=O)N3CCN(c4ccc(F)cc4)CC3)c3ccccc3n2)o1	49.3*	21.5	13.1	2.0	7.3	-9.1
CC(=O)N1CCOc2ccc(S(=O)(=O)N3CCC(C)CC3)cc21	-4.8	30.2	-0.8	-6.8	·	-2.6
O=C1C2CC=C(Cl)CC2C(=O)N1CN(Cc1ccco1)CN1C(=O)C2CC=C(Cl)CC2C1=O (stereo unspecified)	79.5*	0.6	19.4	12.9	-13.2	-2.2
Cc1onc(-c2c(F)cccc2Cl)c1C(=O)Nc1cccc(S(=O)(=O)NCc2ccco2)c1	1.1	-32.7	9.0	16.4	23.8	-1.4
CCC(C)(C)NC(=O)CSc1nc(Cc2ccccc2)nc2ccccc12	·	29.1	4.6	5.6	14.1	53.3
COc1cc(/C=N/NC(=O)NC2CCCCC2)ccc1O	0.3	-20.6	1.2	4.8	17.9	99.1*
COCc1cc(=O)c2ccccc2o1	·	·	·	·	·	1.7
O=C1CC(N2CCN(c3ccc(O)cc3)CC2)C(=O)N1Cc1cccs1 (stereo unspecified)	-5.1	-10.1	·	·	·	99.2*
CSc1ncc(CN2CCc3c([nH]c4ccccc34)C2c2cccc(O)c2)cn1 (stereo unspecified)	1.1	22.0	0.1	-3.5	31.8	·
Cc1nc2ccc(C(=O)O)cc2c2c1CC(C)S2 (stereo unspecified)	-0.7	-6.1	-8.8	-2.0	41.4	99.5*

From PubChem
